Compound activity as filed in PubChem BioAssay.
SR-BI DiI inh = inhibitors of mouse SR-BI mediated HDL lipid uptake | Q61009 | ldlA[mSR-BI] CHO cells, DiI-HDL uptake fluorescence, 3 h | inhibition, % at 12.5 µM | 320,000 tested, 0.96% active | AID 488896;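 active = mean replicate inhibition of at least 70% and a set share of replicates each scoring 70 or more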;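 note: 0% = median of neutral control wells and 100% = median of positive control wells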
SR-BI uptake up = SR-BI HDL lipid transfer activation; CHO ldlA[mSR-BI] cells, DiI-HDL uptake fluorescence, 3 h; 100 = double the neutral-control signal; activation, % at 12.5 µM; 320,000 tested, 0.096% active; AID 504775;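 active = mean replicate activation of at least 60% and every replicate at or above 60%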;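 note: 0% = median plate neutral-control signal and 100% = twice that signal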
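Test system: SR-BI-overexpressing, LDLR-lacking CHO cells. Measured by: DiI fluorescence, bottom read. Medium: Ham's F12 with 0.5% BSA, HEPES 25 mM, pH 7.4. Timing: 3 h uptake period with compound, 37 °C.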
AHR activator = human AHR activation | 320,000 tested, 2.5% active | activation, % at 5 µM | AID 2796 | AHR-responsive luciferase reporter cells, luminescence; in the data active = activation above about 47%;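 note: 0% = vehicle wells and 100% = reference agonist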
Target sequence (P35869 whole entry, looked up): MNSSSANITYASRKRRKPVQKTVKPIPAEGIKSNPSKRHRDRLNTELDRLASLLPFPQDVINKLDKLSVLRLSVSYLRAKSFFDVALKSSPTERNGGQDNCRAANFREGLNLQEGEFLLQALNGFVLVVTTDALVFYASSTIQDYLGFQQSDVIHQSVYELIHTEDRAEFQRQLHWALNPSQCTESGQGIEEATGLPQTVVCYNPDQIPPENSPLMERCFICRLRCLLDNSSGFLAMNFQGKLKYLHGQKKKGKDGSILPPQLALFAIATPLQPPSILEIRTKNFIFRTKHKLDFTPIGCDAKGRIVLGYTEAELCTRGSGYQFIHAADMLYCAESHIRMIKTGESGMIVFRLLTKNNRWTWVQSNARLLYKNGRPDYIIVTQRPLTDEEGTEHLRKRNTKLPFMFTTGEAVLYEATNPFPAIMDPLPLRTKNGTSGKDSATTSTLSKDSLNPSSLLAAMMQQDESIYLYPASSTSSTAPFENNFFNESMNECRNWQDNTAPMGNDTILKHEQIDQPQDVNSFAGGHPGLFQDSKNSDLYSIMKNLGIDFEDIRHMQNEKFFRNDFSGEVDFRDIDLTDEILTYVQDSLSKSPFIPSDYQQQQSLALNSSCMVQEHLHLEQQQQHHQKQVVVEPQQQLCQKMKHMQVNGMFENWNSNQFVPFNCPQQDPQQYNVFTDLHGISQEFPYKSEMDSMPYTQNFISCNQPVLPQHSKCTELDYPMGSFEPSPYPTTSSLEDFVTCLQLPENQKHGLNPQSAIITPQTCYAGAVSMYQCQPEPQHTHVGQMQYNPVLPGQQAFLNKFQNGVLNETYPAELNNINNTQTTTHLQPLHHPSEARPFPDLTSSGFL
SMARCA2 act = activators of SMARCA2 function; 370,000 tested, 1% active; MG213 cells, MMTV-luciferase reporter, dexamethasone, overnight; activation, % at 9.1 µM; in the data active = activation above about 7.8%;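 note: 0% = vehicle wells and 100% = reference activator wells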
Lipid droplet = modulators of hepatic lipid droplet formation; inhibition, % at 6.5 µM; AML12 mouse hepatocytes, oleate lipid droplets, BODIPY imaging; 240,000 tested, 0.4% active; AID 1656;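 active = lipid droplet intensity inhibited by at least 50%, with more than 500 cells counted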
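Test system: AML12 mouse liver cells; schedule: overnight exposure; technique: high-content imaging of BODIPY-stained droplets and DAPI nuclei; read-out: % inhibition of corrected integrated BODIPY droplet signal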
CR mimetic SO = caloric restriction mimetics inhibiting age-related superoxide in yeast | AID 2690 | superoxide response (% of plate mean), % at 10 µM | 330,000 tested, 0.18% active | S. cerevisiae aged cells, superoxide DHE fluorescence; hits give low values;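 active = superoxide response under a set limit, about three screen SD below normal, cut at about 65% in these data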;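 note: yeast aged for seven days with compound at 30 °C before DHE staining; 100% = average MFI of all compound-treated wells on the plate with controls excluded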
SMARCA2 conf = SMARCA2 activation, confirmation screen | MG213 cells, MMTV-luciferase with dexamethasone, luminescence, overnight; MG213 cells expressing E1A, Rb sequestered; DMSO wells 0%, reference activator 100% | AID 652260 | shares compounds with SMARCA2 act | activation, % at 9.1 µM | 3,500 tested, 30% active;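 active = activation above its plate's cutoff, the mean activation of tested wells plus 3 SD, cut at about 7.9% in these data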
VP16 Luc act = counter-screen for SMARCA2 activators: GAL4-VP16 luciferase reporter activation | AID 686939 | HEK293 GAL4-VP16 pG5luc reporter, luciferase luminescence; scaled: DMSO wells 0%, SAHA wells 100% | shares compounds with SMARCA2 act | 3,500 tested, 41% active | activation, % at 9.1 µM;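 active = activation above the solvent-only control well mean plus 3 SD, averaged across control plates, cut at about 5.2% in these data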
* hit, by the source's call; . = no result given. A selection: hits, their analogues and other compounds. The true share with any hit is near 4.3%.

SMILES	SR-BI DiI inh	SR-BI uptake up	AHR activator	SMARCA2 act	Lipid droplet	CR mimetic SO	SMARCA2 conf	VP16 Luc act
O=C(C[n+]1cc(Br)cc(Br)c1)c1ccc(Cl)cc1	25	-25	9	-1	-1	86	.	.
O=C1NC(=S)S/C1=C\C=C\c1ccc([N+](=O)[O-])o1	5	-5	.	24*	-55	.	-16	3
CC1(C)Oc2ccc(C(=O)NCCCN3CCCC3)cc2NC1=O	.	.	.	4	.	.	.	.
Clc1cccc(/C=N/Nc2nc(Cl)nc3ccccc23)c1	33	-33	42	11*	.	99	11*	11*
CC(C)(C)c1ccc(/C=N/NC(=O)c2ccccn2)cc1	3	-3	3	9.8*	16	98	2	9.0*
Clc1ccc(OCc2nc(-c3ccccn3)no2)c(Br)c1	21	-21	-2	6	3	93	.	.
COc1ccc(CCNC(=O)C(=O)NCC2OCCN2C(=O)c2ccc(Cl)cc2)cc1OC (stereo unspecified)	16	-16	-6	9.5*	-22	111	0	1
O=C(c1cc2cc(F)ccc2[nH]1)N1CCc2ccccc21	19	-19	.	10*	5	96	8	9.3*
c1ccc(-c2cc(-c3nnc4sc(Cc5cccs5)nn34)[nH]n2)cc1	.	.	.	-4	.	.	.	.
CCN1CCN(c2ccc(NC(=O)c3cccc(F)c3)cc2Cl)CC1	7	-7	5	14*	8	95	9.1*	5.8*
Cc1ccnc2nc(C(=O)Nc3nc4ccccc4s3)nn12	-11	11	26	11*	-3	90	7	11*
CNc1cncc(-c2ccc(F)cc2F)n1	.	.	.	10*	.	.	0	1
Cc1ccc(N2C(S)=C(C#N)C(=O)NC2c2cccs2)cc1 (stereo unspecified)	5	-5	3	8.0*	-14	111	2	0
Cc1ccc(NC(=O)c2ccco2)c(NC(=O)c2ccccc2C)c1	.	.	45	-3	4	105	.	.
Cc1[nH]c2ccccc2c1CC(=O)Nc1ccc(Nc2cccnc2)c(-c2ccc(Cl)c(Cl)c2)c1	.	.	.	-4	.	.	.	.
O=C(Cc1ccccc1)N(c1ccc(F)cc1)C1C=CS(=O)(=O)C1 (stereo unspecified)	-17	17	4	9.9*	0	96	-2	0
CCn1c([N+](=O)[O-])nc2c1c(=O)[nH]c(=O)n2C	8	-8	.	19*	3	.	56*	2
COC(=O)CSc1nc(-c2cccs2)ccc1C#N	-16	16	10	11*	.	111	13*	8.0*
CCOc1cc(NC(=S)NCc2ccco2)c(OCC)cc1NC(=O)C1CC1	-11	11	12	8.0*	9	99	-1	1
O=C(NN=C1CCCCCCCCCCC1)c1ccccc1F	12	-12	9	17*	-4	97	-1	2
O=C(N/N=C/c1ccsc1)c1ccccn1	-12	12	2	2	-16	108	.	.
CCCCn1c(N)c(N(C)C(=O)c2cc3c(s2)CCCCC3)c(=O)[nH]c1=O	-4	4	1	8.5*	.	130	0	1
COc1ccc(-c2nnc(-c3ccccc3)o2)cc1OC	22	-22	9	8.4*	.	105	6	12*
Cc1ccc(OCCCC(=O)Nc2nc3ccccc3[nH]2)cc1	-25	25	4	-1	-8	94	.	.
c1ccc(CSc2nc3ncccn3n2)cc1	-5	5	2	8.7*	.	90	12*	8.8*
SMILES	SR-BI DiI inh	SR-BI uptake up	AHR activator	SMARCA2 act	Lipid droplet	CR mimetic SO	SMARCA2 conf	VP16 Luc act
O=C(CN1C(=O)CSc2ccccc21)NC1CCCC1	-13	13	-2	8.3*	.	94	0	0
COc1ccc(N=Cc2nc(-c3ccco3)oc2O)cc1	4	-4	10	8.8*	2	112	9.9*	4
O=C(N/N=C/c1ccc([N+](=O)[O-])o1)c1cc(-c2ccncc2)nc2ccccc12	41	-41	14	1	.	147	.	.
CC/S(=N\S(=O)(=O)c1ccc(C)cc1)c1ccccc1 (stereo unspecified)	-13	13	0	8.1*	4	104	-4	-1
COc1ccccc1NC(=O)/C(C#N)=C/c1c(C)nn(-c2ccc(F)cc2)c1Cl	22	-22	0	-3	13	123	.	.
CCOC(=O)[C@@]12CCC3=C1N(CCC3)C(=O)[C@H](CC(=O)N1CCCC1)C2	.	.	.	-2	.	.	.	.
CCOc1ccc(-n2c(SCC(=O)Nc3ccc(S(=O)(=O)Nc4cc(C)nc(C)n4)cc3)nnc2-c2ccco2)cc1	.	.	.	4	.	.	.	.
C/C(Nc1ccc(F)cc1)=C(/C#N)C(N)=O	6	-6	0	-3	.	106	.	.
CCOC(=O)c1[nH]c2ccccc2c1NC(=O)NC(C)C	-5	5	17	-1	-12	110	.	.
COc1ccc(/C=N/Nc2cc(C)nc(N3CCOCC3)n2)cc1	44	-44	7	0	2	109	.	.
O=CC1=C(N2CCOCC2)/C(=C/c2ccc(Cl)cc2)CC1	22	-22	2	-2	9	82	.	.
O=C(Nc1nncs1)C1COc2ccccc2O1 (stereo unspecified)	-37	37	10	9.0*	1	105	4	5
CC(C)[C@@H](C)/C=C/[C@@H](C)[C@H]1CC[C@@H]2[C@]1(C)CCC1[C@]23C=C[C@]2(C[C@@H](O)CC[C@]12C)N(c1cnccn1)O3 (stereo partly specified)	.	.	.	0	.	.	.	.
Cc1nc2c(nc1C)C(=O)c1ccccc1C2=O	-25	25	.	-3	.	.	.	.
COc1ccc(C(=O)Nc2ccc3[nH]ncc3c2)cc1	19	-19	35	5	23	106	.	.
COc1cc(OC)c(NC(=O)c2ccccc2F)cc1Cl	70	-70	27	7	-16	106	.	.
Cc1ccc(-c2nc(C)c(C(=O)O)s2)cc1	-6	6	12	11*	18	147	9.5*	7.4*
O=C(Nc1ccc2nc3n(c(=O)c2c1)CCCCC3)c1ccccn1	3	-3	9	8.2*	21	105	3	10*
COC(=O)C1CN(Cc2cn(Cc3ccc(C)cc3)nn2)CCS(=O)(=O)N1Cc1ccc(C)cc1 (stereo unspecified)	.	.	.	0	.	.	.	.
O=C(NCCSc1ccccc1)c1ccccc1Cl	14	-14	-1	8.7*	-5	93	8.7*	8.8*
COC(=O)[C@]12C[C@H](CC(=O)N3CCCC3)C(=O)N(CCC3=CCCCC3)C1=C[C@H](C(C)C)O[C@@H]2C1CC1	.	.	.	-5	.	.	.	.
CC(=O)c1sc(NC(=O)CCS(=O)(=O)c2ccccc2)nc1C	10	-10	2	11*	3	105	7.8*	0
O=C(Nc1nc2ccccc2s1)c1c(F)cccc1Cl	-17	17	1	0	0	100	.	.
COc1ccc(/C=N\NC(=O)c2nn(C)cc2Cl)cc1CN1CCOCC1	-8	8	-8	10*	12	102	-2	2
